According to ChEMBL document CHEMBL1151755, “Crystal structure of the peroxisome proliferator-activated receptor gamma (PPARgamma) ligand binding domain complexed with a novel partial agonist: a new region of the hydrophobic pocket could be exploited for drug design” (J Med Chem, 2008):

Assays:
[1] = biological target: T1, Peroxisome proliferator-activated receptor alpha (Homo sapiens) (UniProt Q07869); test: Agonist activity at PPARalpha ligand binding domain expressed in human Hep G2 cells co-transfected with Gal4-DBD by luciferase reporter gene assay relative to Wy 14,643; assay type: cell-based; details: HepG2
T1 sequence (whole entry): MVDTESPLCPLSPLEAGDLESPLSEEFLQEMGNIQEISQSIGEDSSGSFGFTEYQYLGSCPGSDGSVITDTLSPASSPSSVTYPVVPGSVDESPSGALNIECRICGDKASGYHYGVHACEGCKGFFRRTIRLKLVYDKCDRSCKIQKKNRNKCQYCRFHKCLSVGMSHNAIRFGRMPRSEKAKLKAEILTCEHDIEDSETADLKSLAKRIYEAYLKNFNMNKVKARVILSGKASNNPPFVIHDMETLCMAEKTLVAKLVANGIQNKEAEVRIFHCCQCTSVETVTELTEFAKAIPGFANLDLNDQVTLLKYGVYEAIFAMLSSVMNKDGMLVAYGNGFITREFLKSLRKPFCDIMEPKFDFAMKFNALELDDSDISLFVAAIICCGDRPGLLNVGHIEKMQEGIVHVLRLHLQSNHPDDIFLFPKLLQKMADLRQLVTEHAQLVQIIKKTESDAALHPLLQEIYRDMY
How it was run: (§1)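 HepG2 cells received the Gal4-receptor LBD construct (50 ng), pGal4UAS-luciferase (100 ng) and pCMVβ (300 ng) by calcium phosphate coprecipitation for 4 h. They were then treated in serum-free DMEM/F-12 with ligand or 0.1% ethanol for 20 h. Luciferase was normalized to β-galactosidase, and efficacy was expressed as percent of the Wy 14,643 maximum (100%). Values are mean ± SEM of 3–5 experiments in triplicate.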

[2] = biological target: T2, Peroxisome proliferator-activated receptor alpha (Homo sapiens, UniProt Q07869); test: Agonist activity at PPARalpha ligand binding domain expressed in human Hep G2 cells co-transfected with Gal4-DBD by luciferase reporter gene assay; assay type: cell-based, HepG2
T2 sequence (Q07869 whole entry): T1 sequence (whole entry)
How it was run: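 Gal4-LBD fusion vector (50 ng) was co-transfected with pGal4UAS-luciferase (100 ng) and pCMVβ β-galactosidase normalizer (300 ng) into HepG2 cells by calcium phosphate for 4 h. Cells were washed, then given serum-free DMEM/F-12 with ligand or 0.1% ethanol vehicle for 20 h. Luciferase was normalized to β-galactosidase. EC50 came from concentration-response curves, mean ± SEM of 3–5 independent experiments in triplicate.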

[3] = biological target: T1, Peroxisome proliferator-activated receptor alpha (Homo sapiens); test: Agonist activity at human PPARalpha ligand binding domain expressed in human Hep G2 cells co-transfected with Gal4-DBD by luciferase reporter gene assay relative to Wy 14,643; assay type: cell-based; details: HepG2; how it was run: as §1
[4] = biological target: T3, Peroxisome proliferator-activated receptor alpha (Mus musculus) (UniProt P23204); test: Agonist activity at mouse PPARalpha ligand binding domain expressed in human Hep G2 cells co-transfected with Gal4-DBD by luciferase reporter gene assay relative to Wy 14,643; assay type: cell-based; details: HepG2; how it was run: as §1
T3 sequence (whole entry): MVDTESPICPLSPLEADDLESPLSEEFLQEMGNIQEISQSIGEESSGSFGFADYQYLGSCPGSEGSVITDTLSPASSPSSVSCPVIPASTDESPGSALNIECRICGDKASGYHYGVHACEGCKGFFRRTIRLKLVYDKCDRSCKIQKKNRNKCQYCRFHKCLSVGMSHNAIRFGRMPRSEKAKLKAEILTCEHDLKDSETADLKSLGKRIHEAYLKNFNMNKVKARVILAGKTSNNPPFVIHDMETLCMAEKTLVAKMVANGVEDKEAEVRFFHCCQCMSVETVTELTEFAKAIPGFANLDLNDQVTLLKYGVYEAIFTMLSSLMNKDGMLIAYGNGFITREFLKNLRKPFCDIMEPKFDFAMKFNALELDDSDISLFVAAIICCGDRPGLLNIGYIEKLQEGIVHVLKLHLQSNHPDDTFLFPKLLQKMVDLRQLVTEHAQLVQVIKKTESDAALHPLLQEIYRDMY

Compound: O=C(O)[C@H](Cc1ccccc1)Oc1ccc(CCc2ccccc2)cc1
- Efficacy [1]: 83%
- EC50 [2]: 150 nM

Compound: Cc1cccc(Nc2cc(Cl)nc(SCC(=O)O)n2)c1C
- Efficacy [3]: 100%
- Efficacy [4]: 100%

Compound: O=C(O)[C@H](Cc1ccccc1)Oc1ccc(Cc2ccccc2)cc1
- Efficacy [1]: 107%
- EC50 [2]: 11 nM
